Laboratory results from PMC11792500 (RSC Advances, 2025).
Read-outs that look alike come from different tables or passages of the source.

What was measured:
HCT-116 (colon cancer) = test: MTT cytotoxicity assay, HCT-116 colon cancer cells; assay type: cell-based, human; settings: read-out: IC50 against HCT-116
How it was run: (§1)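 Cells (HCT116 or normal dermal fibroblasts) were obtained from ATCC, seeded per doubling time, and grown in RPMI at 37 °C, humidified 5% CO₂. After 48 h exposure to increasing test compound concentrations, MTT at 5 mg ml⁻¹ working concentration was added for 3 h in the dark, followed by DMSO solubilisation with shaking. OD was read at 570/630 nm, viability expressed as treated/untreated × 100, and IC50 ±SD reported from duplicate wells, ≥3 independent runs.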

A549 (lung cancer) = test: MTT cytotoxicity assay, A549 lung cancer cells; assay type: cell-based, human; settings: for IC50: read-out: IC50 against A549; for lipophilic efficiency (LLE): from cytotoxicity IC50 at A549, DataWarrior
How it was run: (§2)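 Cells from ATCC, seeded at densities set by doubling time and kept in RPMI at 37 °C, 5% CO₂. They were exposed to increasing concentrations for 48 h. MTT at 5 mg ml⁻¹ working concentration was added for 3 h in the dark, and crystals were dissolved in DMSO. […] LLE was estimated from these IC50 values and compound physicochemical properties.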

[1] = tested on: normal dermal fibroblast cells; test: MTT cytotoxicity assay, normal fibroblasts; assay type: cell-based; settings: 48 h, read-out: IC50 against normal fibroblasts
How it was run: as §1

T47-D (breast cancer) = test: MTT cytotoxicity assay, T47-D breast cancer cells; assay type: cell-based, human; settings: for IC50: read-out: IC50 against T47-D, MTT, 48 h treatment, ±SD, n = 9; for lipophilic efficiency (LLE): from cytotoxicity IC50 at T47-D (printed H47-D), DataWarrior
How it was run: as §2

A549 cell migration = test: Wound healing; assay type: cell-based, human; settings: A549 cells, 24 h, control 0%; for inhibition of cell migration at IC50: compound at IC50 concentration; for inhibition of cell migration at Sub IC50: compound at sub-IC50 concentration
How it was run: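 A549 cells were seeded at 35 000 per culture insert and grown 24 h. Proliferation was blocked with 10 μg ml⁻¹ mitomycin C for 2 h, then cells were washed three times. Cells were exposed to two test concentrations (full and sub-level) and the wound imaged at 0 and 24 h. Wound width was measured, and migration inhibition expressed against the untreated control (0%).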

EGFR kinase = EGFR kinase (Homo sapiens, UniProt P00533); test: EGFR kinase inhibition; assay type: biochemical; settings: three independent replicates
[2] = MTT, 48 h treatment, ±SD, n = 9

Sequence of EGFR kinase (P00533 25-1210): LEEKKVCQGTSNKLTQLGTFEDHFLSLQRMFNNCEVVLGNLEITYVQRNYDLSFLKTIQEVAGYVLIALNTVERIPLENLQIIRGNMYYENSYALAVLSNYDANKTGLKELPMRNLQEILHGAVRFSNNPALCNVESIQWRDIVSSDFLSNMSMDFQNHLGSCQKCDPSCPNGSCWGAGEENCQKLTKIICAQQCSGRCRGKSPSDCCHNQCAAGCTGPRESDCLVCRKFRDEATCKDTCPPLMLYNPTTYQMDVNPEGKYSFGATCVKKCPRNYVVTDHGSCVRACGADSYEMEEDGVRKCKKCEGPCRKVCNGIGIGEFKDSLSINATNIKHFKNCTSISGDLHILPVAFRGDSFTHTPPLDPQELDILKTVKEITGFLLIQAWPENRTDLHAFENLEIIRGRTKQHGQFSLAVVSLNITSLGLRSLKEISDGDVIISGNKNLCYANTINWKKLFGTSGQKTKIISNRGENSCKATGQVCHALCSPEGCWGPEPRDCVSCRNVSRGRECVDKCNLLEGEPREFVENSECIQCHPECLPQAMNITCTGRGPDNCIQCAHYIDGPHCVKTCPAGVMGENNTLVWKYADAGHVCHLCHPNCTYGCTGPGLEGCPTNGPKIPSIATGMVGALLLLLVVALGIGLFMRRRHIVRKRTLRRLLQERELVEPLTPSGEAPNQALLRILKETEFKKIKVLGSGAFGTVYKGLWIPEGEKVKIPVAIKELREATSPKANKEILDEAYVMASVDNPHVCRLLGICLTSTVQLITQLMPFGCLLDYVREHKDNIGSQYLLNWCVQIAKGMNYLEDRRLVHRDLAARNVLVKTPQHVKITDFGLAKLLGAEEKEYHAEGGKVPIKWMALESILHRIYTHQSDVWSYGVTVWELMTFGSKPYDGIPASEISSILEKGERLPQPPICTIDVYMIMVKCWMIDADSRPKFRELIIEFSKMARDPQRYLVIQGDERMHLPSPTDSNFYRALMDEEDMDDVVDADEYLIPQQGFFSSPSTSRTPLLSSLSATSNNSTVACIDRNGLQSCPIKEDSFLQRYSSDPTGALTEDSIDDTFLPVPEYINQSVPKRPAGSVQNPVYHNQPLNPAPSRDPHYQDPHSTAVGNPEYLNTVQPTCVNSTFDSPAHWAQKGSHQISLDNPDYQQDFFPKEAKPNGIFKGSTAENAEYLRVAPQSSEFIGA

O=c1[nH]cc(F)c(=O)[nH]1 [5-FU, reference compound]
IC50 (HCT-116 (colon cancer); [2]): 11 ± 0.7 µM

C#CCOc1ccc(/C=N\NC(=O)c2ccccc2)cc1 [7a, (Z)-N′-(4-(prop-2-yn-1-yloxy)benzylidene)benzohydrazide]
IC50 (HCT-116 (colon cancer); Homo sapiens, HCT-116, 48 h): 237 ± 6 µM | IC50 (A549 (lung cancer); Homo sapiens, A549, 48 h): 200 ± 4 µM | IC50 [1]: > 500 µM

C#CCOc1ccc(/C=N\Nc2ccc([N+](=O)[O-])cc2[N+](=O)[O-])cc1 [7c, (Z)-1-(2,4-dinitrophenyl)-2-(4-(prop-2-yn-1-yloxy)benzylidene)hydrazine]
IC50 (HCT-116 (colon cancer); Homo sapiens, HCT-116, 48 h): 209 ± 5 µM | IC50 (A549 (lung cancer); Homo sapiens, A549, 48 h): 156 ± 4 µM | IC50 [1]: > 500 µM

C#CCOc1ccc(/C=N\NC(N)=S)cc1 [7d, (Z)-2-(4-(prop-2-yn-1-yloxy)benzylidene)hydrazine-1-carbothioamide]
IC50 (HCT-116 (colon cancer); Homo sapiens, HCT-116, 48 h): 261 ± 6 µM | IC50 (A549 (lung cancer); Homo sapiens, A549, 48 h): 128 ± 5 µM | IC50 [1]: > 500 µM

O=C(Cn1cc(COc2ccc(/C=N/NC(=O)c3ccccc3)cc2)nn1)Nc1nc2ccccc2s1 [8a, (E)-N-(benzo[d]thiazol-2-yl)-2-(4-((4-((2-benzoylhydrazono)-methyl)phenoxy)methyl)-1H-1,2,3-triazol-1-yl)acetamide]
IC50 (T47-D (breast cancer)): 17 ± 1 µM | IC50 (HCT-116 (colon cancer); Homo sapiens, HCT-116, 48 h): 84 ± 3 µM | IC50 (A549 (lung cancer); Homo sapiens, A549, 48 h): 18 ± 1 µM | IC50 [1]: > 500 µM | inhibition of cell migration at IC50 (A549 cell migration): 92.4% | inhibition of cell migration at Sub IC50 (A549 cell migration): 44.8% | % of EGFR inhibition (EGFR kinase): 98.5 ± 3.1%

Cc1ccc2nc(NC(=O)Cn3cc(COc4ccc(/C=N/NC(=O)c5ccccc5)cc4)nn3)sc2c1 [8b, (E)-2-(4-((4-((2-benzoylhydrazono)methyl)phenoxy)methyl)-1H-1,2,3-triazol-1-yl)-N-(6-methylbenzo[d]thiazol-2-yl)acetamide]
IC50 (T47-D (breast cancer)): 13 ± 1 µM | IC50 (HCT-116 (colon cancer); Homo sapiens, HCT-116, 48 h): 94 ± 1 µM | IC50 (A549 (lung cancer); Homo sapiens, A549, 48 h): 21 ± 1 µM | IC50 [1]: > 500 µM | inhibition of cell migration at IC50 (A549 cell migration): 78.9% | inhibition of cell migration at Sub IC50 (A549 cell migration): 49.8% | % of EGFR inhibition (EGFR kinase): 96.8 ± 2.1%

CS(=O)(=O)c1ccc2nc(NC(=O)Cn3cc(COc4ccc(/C=N/NC(=O)c5ccccc5)cc4)nn3)sc2c1 [8c, (E)-2-(4-((4-((2-benzoylhydrazono)methyl)phenoxy)methyl)-1H-1,2,3-triazol-1-yl)-N-(6-(methylsulfonyl)benzo[d]thiazol-2-yl)acetamide]
lipophilic efficiency (LLE) (T47-D (breast cancer)): 1.93 | IC50 (HCT-116 (colon cancer); Homo sapiens, HCT-116, 48 h): 48 ± 2 µM | IC50 (A549 (lung cancer); Homo sapiens, A549, 48 h): 25 ± 1 µM | lipophilic efficiency (LLE) (A549 (lung cancer)): 1.84 | IC50 [1]: > 500 µM | % of EGFR inhibition (EGFR kinase): 92.3 ± 3.1%

O=C(Cn1cc(COc2ccc(/C=N/NC(=O)c3ccncc3)cc2)nn1)Nc1nc2ccccc2s1 [8d, (E)-N-(benzo[d]thiazol-2-yl)-2-(4-((4-((2-isonicotinoylhydrazono)methyl)phenoxy)methyl)-1H-1,2,3-triazol-1-yl)acetamide]
IC50 (HCT-116 (colon cancer); Homo sapiens, HCT-116, 48 h): 100 ± 2 µM | IC50 (A549 (lung cancer); Homo sapiens, A549, 48 h): 38 ± 2 µM | IC50 [1]: > 500 µM

Cc1ccc2nc(NC(=O)Cn3cc(COc4ccc(/C=N/NC(=O)c5ccncc5)cc4)nn3)sc2c1 [8e, (E)-2-(4-((4-((2-isonicotinoylhydrazono)methyl)phenoxy)methyl)-1H-1,2,3-triazol-1-yl)-N-(6-methylbenzo[d]thiazol-2-yl)acetamide]
IC50 (HCT-116 (colon cancer); Homo sapiens, HCT-116, 48 h): 207 ± 5 µM | IC50 (A549 (lung cancer); Homo sapiens, A549, 48 h): 92 ± 2 µM | IC50 [1]: > 500 µM

CS(=O)(=O)c1ccc2nc(NC(=O)Cn3cc(COc4ccc(/C=N/NC(=O)c5ccncc5)cc4)nn3)sc2c1 [8f, (E)-2-(4-((4-((2-isonicotinoylhydrazono)methyl)phenoxy)methyl)-1H-1,2,3-triazol-1-yl)-N-(6-(methylsulfonyl)benzo[d]thiazol-2-yl)acetamide]
lipophilic efficiency (LLE) (T47-D (breast cancer)): 2.58 | IC50 (HCT-116 (colon cancer); Homo sapiens, HCT-116, 48 h): 149 ± 3 µM | IC50 (A549 (lung cancer); Homo sapiens, A549, 48 h): 38 ± 2 µM | lipophilic efficiency (LLE) (A549 (lung cancer)): 2.66 | IC50 [1]: > 500 µM

O=C(Cn1cc(COc2ccc(/C=N\Nc3ccc([N+](=O)[O-])cc3[N+](=O)[O-])cc2)nn1)Nc1nc2ccccc2s1 [8g, (Z)-N-(benzo[d]thiazol-2-yl)-2-(4-((4-((2-(2,4-dinitrophenyl)hydrazono)methyl)phenoxy)methyl)-1H-1,2,3-triazol-1-yl)acetamide]
IC50 (HCT-116 (colon cancer); Homo sapiens, HCT-116, 48 h): 109 ± 3 µM | IC50 (A549 (lung cancer); Homo sapiens, A549, 48 h): 103 ± 5 µM | IC50 [1]: > 500 µM

CS(=O)(=O)c1ccc2nc(NC(=O)Cn3cc(COc4ccc(/C=N\Nc5ccc([N+](=O)[O-])cc5[N+](=O)[O-])cc4)nn3)sc2c1 [8i, (Z)-2-(4-((4-((2-(2,4-dinitrophenyl)hydrazono)methyl)phenoxy)methyl)-1H-1,2,3-triazol-1-yl)-N-(6-(methylsulfonyl)benzo[d]thiazol-2-yl)acetamide]
lipophilic efficiency (LLE) (T47-D (breast cancer)): 1.52 | IC50 (HCT-116 (colon cancer); Homo sapiens, HCT-116, 48 h): 162 ± 5 µM | IC50 (A549 (lung cancer); Homo sapiens, A549, 48 h): 89 ± 4 µM | lipophilic efficiency (LLE) (A549 (lung cancer)): 1.50 | IC50 [1]: > 500 µM

NC(=S)N/N=C\c1ccc(OCc2cn(CC(=O)Nc3nc4ccccc4s3)nn2)cc1 [8j, (Z)-N-(benzo[d]thiazol-2-yl)-2-(4-((4-((2-carbamothioylhydrazono)methyl)phenoxy)methyl)-1H-1,2,3-triazol-1-yl)acetamide]
lipophilic efficiency (LLE) (T47-D (breast cancer)): 1.81 | IC50 (HCT-116 (colon cancer); Homo sapiens, HCT-116, 48 h): 190 ± 4 µM | IC50 (A549 (lung cancer); Homo sapiens, A549, 48 h): 63 ± 2 µM | lipophilic efficiency (LLE) (A549 (lung cancer)): 1.82 | IC50 [1]: > 500 µM

Cc1ccc2nc(NC(=O)Cn3cc(COc4ccc(/C=N\NC(N)=S)cc4)nn3)sc2c1 [8k, (Z)-2-(4-((4-((2-carbamothioylhydrazono)methyl)phenoxy)methyl)-1H-1,2,3-triazol-1-yl)-N-(6-methylbenzo[d]thiazol-2-yl)acetamide]
IC50 (HCT-116 (colon cancer); Homo sapiens, HCT-116, 48 h): 170 ± 7 µM | IC50 (A549 (lung cancer); Homo sapiens, A549, 48 h): 138 ± 4 µM | IC50 [1]: > 500 µM

CS(=O)(=O)c1ccc2nc(NC(=O)Cn3cc(COc4ccc(/C=N\NC(N)=S)cc4)nn3)sc2c1 [8l, (Z)-2-(4-((4-((2-carbamothioylhydrazono)methyl)phenoxy)methyl)-1H-1,2,3-triazol-1-yl)-N-(6-(methylsulfonyl)benzo[d]thiazol-2-yl)acetamide]
IC50 (HCT-116 (colon cancer); Homo sapiens, HCT-116, 48 h): 180 ± 4 µM | IC50 (A549 (lung cancer); Homo sapiens, A549, 48 h): 142 ± 3 µM | IC50 [1]: > 500 µM

N.N.[Cl][Pt][Cl] [Cisplatin, reference compound]
IC50 (A549 (lung cancer); [2]): 22 ± 1 µM
